# Experiments:
# [1] = system: KB; experiment: Cytotoxicity against multi-drug resistant human KB cells overexpressing mdr1 after 3 days; assay type: functional, cell-based; details: 72 h
# Outline: (§1)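 KB cells and their multidrug-resistant KB/MDR subline overexpressing mdr1, incubated with compound for 3 days (doubling time about 20–24 h). Growth inhibition is given as IC50, the concentration inhibiting 50% of cell growth. Values are the mean of three independent experiments.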
# [2] = system: KB; experiment: Cytotoxicity against human KB cells after 3 days; assay type: functional, cell-based; details: 72 h; outline: as §1
# [3] = biological target: Cyclic AMP-responsive element-binding protein 1 (Homo sapiens) (UniProt P16220); experiment: Effect on transcriptional activity of CREB transfected in human Hep G2 cells after 1 hr by luciferase reporter gene assay relative to control; assay type: cell-based; details: HepG2
# Cyclic AMP-responsive element-binding protein 1 (Homo sapiens), sequence (P16220 whole entry): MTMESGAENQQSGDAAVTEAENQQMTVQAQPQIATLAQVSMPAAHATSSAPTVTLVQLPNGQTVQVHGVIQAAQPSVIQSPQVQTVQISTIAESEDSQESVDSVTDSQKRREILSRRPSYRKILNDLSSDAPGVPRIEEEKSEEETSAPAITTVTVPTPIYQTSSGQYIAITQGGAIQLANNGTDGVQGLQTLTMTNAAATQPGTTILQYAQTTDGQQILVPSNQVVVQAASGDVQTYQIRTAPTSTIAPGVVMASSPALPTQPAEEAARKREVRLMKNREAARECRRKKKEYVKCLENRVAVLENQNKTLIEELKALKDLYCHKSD
# Outline: (§2)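 HepG2 lines stably carrying luciferase reporters (NF-κB-luc, AP-1-luc, CRE-luc) were pretreated with a range of compound concentrations for 1 h, then incubated 4 h with or without stimulus: TNFα for NF-κB, TPA for AP-1, forskolin for CREB. Luciferase activity is expressed as % of the drug-free control, with or without stimulus. Amax is the maximal fold activity versus control; AC50 is the concentration giving 50% of maximal activity. Mean ± SD of ≥3 independent experiments.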
# [4] = biological target: Transcription factor Jun (Homo sapiens) (UniProt P05412); experiment: Effect on transcriptional activity of AP1 transfected in TPA-stimulated human Hep G2 cells after 4 hrs by luciferase reporter gene assay relative to control; assay type: cell-based; details: HepG2; outline: as §2
# Transcription factor Jun (Homo sapiens), sequence (P05412 whole entry): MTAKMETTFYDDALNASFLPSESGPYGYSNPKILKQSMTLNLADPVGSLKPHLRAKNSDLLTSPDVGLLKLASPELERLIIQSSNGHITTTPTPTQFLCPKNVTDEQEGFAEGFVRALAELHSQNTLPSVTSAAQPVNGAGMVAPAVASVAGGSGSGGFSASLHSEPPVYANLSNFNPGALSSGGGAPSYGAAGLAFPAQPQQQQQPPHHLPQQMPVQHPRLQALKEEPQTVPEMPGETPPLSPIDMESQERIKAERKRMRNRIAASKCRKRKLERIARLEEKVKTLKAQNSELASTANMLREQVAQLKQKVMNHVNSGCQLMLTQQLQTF
# [5] = system: HepG2; experiment: Effect on transcriptional activity of NF-kappaB transfected in human Hep G2 cells after 1 hr by luciferase reporter gene assay relative to control; assay type: cell-based; outline: as §2
# [6] = Effect on transcriptional activity of NF-kappaB transfected in TNF-alpha-stimulated human Hep G2 cells after 4 hrs by luciferase reporter gene assay; assay type: cell-based; details: HepG2, 4 h; outline: as §2
# [7] = Effect on transcriptional activity of NF-kappaB transfected in human Hep G2 cells after 1 hr by luciferase reporter gene assay; assay type: cell-based; details: HepG2, 1 h; outline: as §2
# [8] = system: HepG2; experiment: Effect on transcriptional activity of NF-kappaB transfected in TNF-alpha-stimulated human Hep G2 cells after 4 hrs by luciferase reporter gene assay relative to control; assay type: cell-based; outline: as §2
# [9] = biological target: Transcription factor Jun (Homo sapiens) (UniProt P05412); experiment: Effect on transcriptional activity of AP1 transfected in human Hep G2 cells after 1 hr by luciferase reporter gene assay relative to control; assay type: cell-based; details: HepG2; outline: as §2
# [10] = biological target: Cyclic AMP-responsive element-binding protein 1 (Homo sapiens) (UniProt P16220); experiment: Effect on transcriptional activity of CREB transfected in forskolin-stimulated human Hep G2 cells after 4 hrs by luciferase reporter gene assay relative to control; assay type: cell-based; details: HepG2; outline: as §2
Compound,fold change (FC) [3],fold change (FC) [4],fold change (FC) [9],fold change (FC) [10],IC50 [1] [µM],IC50 [2] [µM],fold change (FC) [5],AC50 [6] [µM],AC50 [7] [µM],fold change (FC) [8]
COc1c(O)cc2oc(-c3ccccc3)cc(=O)c2c1O [OROXYLIN A],1.28,1.27,1.41,2.61,16.1,31.1,4.12,5,4.8,2.5
CC(=O)Oc1c(O)cc2oc(-c3ccccc3)cc(=O)c2c1O,2.04,1.18,1.44,5.21,61.6,–,6.62,2.2,2.2,3.47
O=c1cc(-c2ccccc2)oc2cc(O)c(O)c(O)c12 [BAICALEIN],1.35,1.26,1.44,2.2,87.1,–,4.92,8.6,8.3,3.35
O=c1cc(-c2ccccc2)oc2cc(O)c(OCc3ccccc3)c(O)c12,1.31,0.85,1.36,7.69,3.2,–,2.08,–,0.5,1.47

# Continued, in another order:
fold change (FC) [3],fold change (FC) [4],fold change (FC) [9],fold change (FC) [10],Compound,IC50 [1] [µM],IC50 [2] [µM],fold change (FC) [5],AC50 [6] [µM],AC50 [7] [µM],fold change (FC) [8]
1.59,1.05,1.43,7.35,CCCOc1c(O)cc2oc(-c3ccccc3)cc(=O)c2c1O,> 100,–,1.81,–,–,1.36
1.81,1.21,1.35,14.5,CCOc1c(O)cc2oc(-c3ccccc3)cc(=O)c2c1O,17.5,–,2.92,–,0.7,1.27
